The target of test [1] is T1, Dual specificity mitogen-activated protein kinase kinase 3 (Homo sapiens, UniProt P46734).
T1 sequence (P46734 whole entry): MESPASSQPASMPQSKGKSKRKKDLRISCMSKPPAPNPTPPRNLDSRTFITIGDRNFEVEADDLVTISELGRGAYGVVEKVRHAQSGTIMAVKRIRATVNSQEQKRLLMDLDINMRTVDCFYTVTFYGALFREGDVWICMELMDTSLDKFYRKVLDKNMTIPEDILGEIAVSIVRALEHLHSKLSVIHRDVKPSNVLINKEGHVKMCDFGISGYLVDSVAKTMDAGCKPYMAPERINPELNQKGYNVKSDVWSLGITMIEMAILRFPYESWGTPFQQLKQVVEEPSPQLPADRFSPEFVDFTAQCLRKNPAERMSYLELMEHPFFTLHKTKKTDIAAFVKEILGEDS
In words: Inhibition of MKK3 (unknown origin) using [gamma-33P]-ATP after 20 mins by radiometric assay.

Test [2] is filed under the species Homo sapiens. Briefly: Selectivity ratio of IC50 for MKK3 (unknown origin) to IC50 for TAK1 (unknown origin).
For test [3], the species on record is Homo sapiens. Briefly: Selectivity ratio of IC50 for MKK3 (unknown origin) to IC50 for p38alpha (unknown origin).
The species entered for test [4] is Homo sapiens. In words: Selectivity ratio of IC50 for MKK3 (unknown origin) to IC50 for ASK1 (unknown origin).
Test [5] is filed under the species Homo sapiens. Briefly: Selectivity ratio of IC50 for MKK3 (unknown origin) to IC50 for MEK2 (unknown origin).
The species named for test [6] is Homo sapiens. Briefly: Selectivity ratio of IC50 for MKK3 (unknown origin) to IC50 for p38gamma (unknown origin).
The target in test [7] is Mitogen-activated protein kinase 14 (Homo sapiens, UniProt Q16539). Briefly: Inhibition of p38alpha phosphorylation in human TNFalpha-stimulated U937 cells treated 1 hr before by ELISA. Type of test: cell-based, U-937. The method in brief: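 U937 human leukemic monocytes were pre-treated with compound across a dose range for one hour, then stimulated with TNFα. Phospho-p38α was quantified by ELISA, and IC50 was taken from the dose-response.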

The species named for test [8] is Homo sapiens. Briefly: Selectivity ratio of IC50 for MKK3 (unknown origin) to IC50 for JNK2 (unknown origin).
Test [9] is filed under the species Homo sapiens. In words: Selectivity ratio of IC50 for MKK3 (unknown origin) to IC50 for ERK2 (unknown origin).
The species named for test [10] is Homo sapiens. In words: Selectivity ratio of IC50 for MKK3 (unknown origin) to IC50 for MEK1 (unknown origin).
For test [11], the species on record is Homo sapiens. In words: Selectivity ratio of IC50 for MKK3 (unknown origin) to IC50 for MLK3 (unknown origin).
Test [12] is filed under the species Homo sapiens. In words: Selectivity ratio of IC50 for MKK3 (unknown origin) to IC50 for MKK6 (unknown origin).
Test [13] is filed under the species Homo sapiens. In words: Selectivity ratio of IC50 for MKK3 (unknown origin) to IC50 for ERK1 (unknown origin).
The species named for test [14] is Homo sapiens. In words: Selectivity ratio of IC50 for MKK3 (unknown origin) to IC50 for JNK1 (unknown origin).
The target in test [15] is T1, Dual specificity mitogen-activated protein kinase kinase 3. In words: Binding affinity to MKK3 (unknown origin) by surface plasmon resonance assay.
In test [16] the target is T2, Dual specificity mitogen-activated protein kinase kinase 6 (Homo sapiens, UniProt P52564).
T2 sequence (P52564 whole entry): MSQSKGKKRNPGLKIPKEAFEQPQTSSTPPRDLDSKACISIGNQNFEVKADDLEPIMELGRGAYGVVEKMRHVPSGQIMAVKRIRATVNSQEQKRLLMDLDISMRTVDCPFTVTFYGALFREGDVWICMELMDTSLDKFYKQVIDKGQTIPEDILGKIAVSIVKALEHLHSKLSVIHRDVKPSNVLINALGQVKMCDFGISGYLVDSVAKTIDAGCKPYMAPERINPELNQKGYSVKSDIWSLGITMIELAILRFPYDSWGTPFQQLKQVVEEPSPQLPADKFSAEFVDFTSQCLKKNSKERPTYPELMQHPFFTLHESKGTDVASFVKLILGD
Briefly: Inhibition of MKK6 (unknown origin) using [gamma-33P]-ATP after 20 mins by radiometric assay.

Chain of Mitogen-activated protein kinase 14 (Q16539 whole entry): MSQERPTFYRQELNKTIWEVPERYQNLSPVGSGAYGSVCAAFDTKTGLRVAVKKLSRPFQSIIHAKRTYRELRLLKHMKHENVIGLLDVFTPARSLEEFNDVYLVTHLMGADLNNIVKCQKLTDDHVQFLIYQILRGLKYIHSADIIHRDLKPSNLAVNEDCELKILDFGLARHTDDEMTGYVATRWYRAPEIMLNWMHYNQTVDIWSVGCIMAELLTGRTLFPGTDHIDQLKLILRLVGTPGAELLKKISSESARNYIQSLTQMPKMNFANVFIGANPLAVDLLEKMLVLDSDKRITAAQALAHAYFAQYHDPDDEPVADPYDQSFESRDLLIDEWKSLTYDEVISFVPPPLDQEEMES

For orientation: IC50 means the concentration needed to halve the response being measured. A lower IC50 goes with inhibition by little substance. With `CNc1ccc(-c2ccncc2)nc1C(N)=O`, the IC50 in [1] worked out at 0.004 µM; in [7], 2.7 µM. The Ratio IC50 in test [2], in test [3], in [4], in test [5], in test [6] and in test [8] was above 100 in each case. Besides, the Ratio IC50 was above 100 in test [9]; above 100 in test [10]; above 100 in [11]; below 9 in [12]; above 100 in [13]; above 100 in [14].
Consider `NC(=O)c1nc(-c2ccncc2)ccc1N`, for which the IC50 in test [1] came out at 0.03 µM.
Same read-out and setting: next, `NC(=O)c1nc(-c2ccccc2)ccc1N`: 4.2 µM; `NC(=O)c1nc(-c2ccncc2)c2ccccn12`: 0.15 µM.
The Kd is the concentration at which binding is half-saturated. Higher therefore signals weaker binding. With `NC(=O)c1nnc2ccccc2c1N`, the IC50 worked out at 37 µM in [1] and 16 µM in test [16]. In test [15], binding was characterised by a dissociation constant (Kd) of 2 µM.
`NC(=O)c1nc(-c2ccns2)c2ccccn12`: the IC50 came out at 0.004 µM in test [1] and 0.73 µM in test [7]. For the same compound, the Ratio IC50 is 23 in [2]; above 100 in test [3]; above 100 in test [4]; above 100 in [5]; above 100 in test [6]; above 100 in test [8]. Further, the Ratio IC50 in [9] was above 100; in test [10] it was 86; in [11], above 100; in test [12], 12; in [13], above 100; in [14], above 100.
